pIC50: −log10 of the molar value. Active and inactive are the calls of the source. The calls are words filed in the database; no cut-off is given here.
Legend:
[1] = molecular target: Serine/threonine-protein kinase B-raf (Homo sapiens, UniProt P15056, V600E); assay: Inhibition of human recombinant GST-tagged BRAF catalytic domain (416 to 766 residues) V600E mutant expressed in baculovirus expression system preincubated for 1 hr followed by human full length recombinant N-terminal His-tagged MEK1 substrate addition measured after 25 mins by gel electrophoresis method
[2] = Antiproliferative activity against human A375 cells assessed as cell growth inhibition after 24 hrs by MTT assay; assay type: functional, cell-based; conditions: A-375, 24 h
[3] = Antiproliferative activity against human WM266.4 cells harboring BRAF V600E mutant assessed as cell growth inhibition after 24 hrs by MTT assay; assay type: functional, cell-based; conditions: WM 266-4, 24 h
[4] = Antiproliferative activity against human WM1361 cells assessed as cell growth inhibition after 24 hrs by MTT assay; assay type: functional, cell-based; conditions: WM1361, 24 h
[5] = Cytotoxicity against human 293T cells assessed as cell growth inhibition after 24 hrs by MTT assay; assay type: toxicity, cell-based, HEK-293T
WM 266-4 [6] = assay: Induction of apoptosis in human WM266.4 cells assessed as viable cells at 2 uM after 24 hrs by Annexin V-FITC/propidium iodide based flow cytometric analysis (reference value: 92.9 %); assay type: functional; conditions: WM 266-4, 24 h, read-out: Activity
Procedure, shortened: (§1)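 Apoptosis in WM266-4 (BRAF V600E) cells after 24 h at 0, 2, 4 or 8 µM, by Annexin V-FITC/PI dual staining and flow cytometry. Percentages of apoptotic cells were calculated. Three independent experiments.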

WM 266-4 [7] = assay: Induction of apoptosis in human WM266.4 cells assessed as early apoptotic cells at 2 uM after 24 hrs by Annexin V-FITC/propidium iodide based flow cytometric analysis (reference value: 1.60 %); assay type: functional; procedure, shortened: as §1
WM 266-4 [8] = assay: Induction of apoptosis in human WM266.4 cells assessed as late apoptotic cells at 2 uM after 24 hrs by Annexin V-FITC/propidium iodide based flow cytometric analysis (reference value: 5.04 %); assay type: functional; procedure, shortened: as §1
WM 266-4 [9] = assay: Induction of apoptosis in human WM266.4 cells assessed as necrotic cells at 2 uM after 24 hrs by Annexin V-FITC/propidium iodide based flow cytometric analysis (reference value: 0.435 %); assay type: functional; procedure, shortened: as §1
WM 266-4 [10] = assay: Induction of apoptosis in human WM266.4 cells assessed as viable cells at 4 uM after 24 hrs by Annexin V-FITC/propidium iodide based flow cytometric analysis (reference value: 92.9 %); assay type: functional; conditions: WM 266-4, 24 h, read-out: Activity; procedure, shortened: as §1
WM 266-4 [11] = assay: Induction of apoptosis in human WM266.4 cells assessed as early apoptotic cells at 4 uM after 24 hrs by Annexin V-FITC/propidium iodide based flow cytometric analysis (reference value: 1.60 %); assay type: functional; procedure, shortened: as §1
WM 266-4 [12] = assay: Induction of apoptosis in human WM266.4 cells assessed as late apoptotic cells at 4 uM after 24 hrs by Annexin V-FITC/propidium iodide based flow cytometric analysis (reference value: 5.04 %); assay type: functional; procedure, shortened: as §1
WM 266-4 [13] = assay: Induction of apoptosis in human WM266.4 cells assessed as necrotic cells at 4 uM after 24 hrs by Annexin V-FITC/propidium iodide based flow cytometric analysis (reference value: 0.435 %); assay type: functional; procedure, shortened: as §1
WM 266-4 [14] = assay: Induction of apoptosis in human WM266.4 cells assessed as viable cells at 8 uM after 24 hrs by Annexin V-FITC/propidium iodide based flow cytometric analysis (reference value: 92.9 %); assay type: functional; conditions: WM 266-4, 24 h, read-out: Activity; procedure, shortened: as §1
WM 266-4 [15] = assay: Induction of apoptosis in human WM266.4 cells assessed as early apoptotic cells at 8 uM after 24 hrs by Annexin V-FITC/propidium iodide based flow cytometric analysis (reference value: 1.60 %); assay type: functional; procedure, shortened: as §1
WM 266-4 [16] = assay: Induction of apoptosis in human WM266.4 cells assessed as late apoptotic cells at 8 uM after 24 hrs by Annexin V-FITC/propidium iodide based flow cytometric analysis (reference value: 5.04 %); assay type: functional; procedure, shortened: as §1
WM 266-4 [17] = assay: Induction of apoptosis in human WM266.4 cells assessed as necrotic cells at 8 uM after 24 hrs by Annexin V-FITC/propidium iodide based flow cytometric analysis (reference value: 0.435 %); assay type: functional; procedure, shortened: as §1
[18] = Induction of apoptosis in human WM1361 cells assessed as viable cells at 20 uM after 24 hrs by Annexin V-FITC/propidium iodide based flow cytometric analysis (reference value: 95.2 %); assay type: functional; conditions: WM1361, 24 h, read-out: Activity
[19] = Induction of apoptosis in human WM1361 cells assessed as early apoptotic cells at 20 uM after 24 hrs by Annexin V-FITC/propidium iodide based flow cytometric analysis (reference value: 1.02 %); assay type: functional
[20] = Induction of apoptosis in human WM1361 cells assessed as late apoptotic cells at 20 uM after 24 hrs by Annexin V-FITC/propidium iodide based flow cytometric analysis (reference value: 2.96 %); assay type: functional
[21] = Induction of apoptosis in human WM1361 cells assessed as necrotic cells at 20 uM after 24 hrs by Annexin V-FITC/propidium iodide based flow cytometric analysis (reference value: 0.860 %); assay type: functional
[22] = Induction of apoptosis in human WM1361 cells assessed as viable cells at 40 uM after 24 hrs by Annexin V-FITC/propidium iodide based flow cytometric analysis (reference value: 95.2 %); assay type: functional; conditions: WM1361, 24 h, read-out: Activity
[23] = Induction of apoptosis in human WM1361 cells assessed as early apoptotic cells at 40 uM after 24 hrs by Annexin V-FITC/propidium iodide based flow cytometric analysis (reference value: 1.02 %); assay type: functional
[24] = Induction of apoptosis in human WM1361 cells assessed as late apoptotic cells at 40 uM after 24 hrs by Annexin V-FITC/propidium iodide based flow cytometric analysis (reference value: 2.96 %); assay type: functional
[25] = Induction of apoptosis in human WM1361 cells assessed as necrotic cells at 40 uM after 24 hrs by Annexin V-FITC/propidium iodide based flow cytometric analysis (reference value: 0.860 %); assay type: functional
[26] = Induction of apoptosis in human WM1361 cells assessed as viable cells at 60 uM after 24 hrs by Annexin V-FITC/propidium iodide based flow cytometric analysis (reference value: 95.2 %); assay type: functional; conditions: WM1361, 24 h, read-out: Activity
[27] = Induction of apoptosis in human WM1361 cells assessed as early apoptotic cells at 60 uM after 24 hrs by Annexin V-FITC/propidium iodide based flow cytometric analysis (reference value: 1.02 %); assay type: functional
[28] = Induction of apoptosis in human WM1361 cells assessed as late apoptotic cells at 60 uM after 24 hrs by Annexin V-FITC/propidium iodide based flow cytometric analysis (reference value: 2.96 %); assay type: functional
[29] = Induction of apoptosis in human WM1361 cells assessed as necrotic cells at 60 uM after 24 hrs by Annexin V-FITC/propidium iodide based flow cytometric analysis (reference value: 0.860 %); assay type: functional
WM 266-4 [30] = assay: Induction of apoptosis in human WM266.4 cells assessed as DNA fragmentation up to 8 uM after 24 hrs by agarose gel electrophoresis; assay type: functional, cell-based
Procedure, shortened: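 DNA ladder assay: WM266-4 cells cultured at 37 °C for 24 h with 0, 2, 4 or 8 µM. DNA isolated and run on 2.0% agarose gel beside 2000 bp and 15000 bp markers. Untreated cells served as control.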

[31] = Cell cycle arrest in human WM266.4 cells assessed as accumulation at G0/G1 phase at 2 uM after 24 hrs by propidium iodide staining based FACS analysis (reference value: 56.58 %); assay type: functional; conditions: WM 266-4
Procedure, shortened: (§2)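 WM266-4 (BRAF V600E melanoma) cells exposed to 0, 2, 4 or 8 µM for 24 h. Cell-cycle distribution by flow cytometry, with G1, S and G2/M fractions gated. Three independent experiments.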

[32] = Cell cycle arrest in human WM266.4 cells assessed as accumulation at S phase at 2 uM after 24 hrs by propidium iodide staining based FACS analysis (reference value: 29.03 %); assay type: functional; conditions: WM 266-4; procedure, shortened: as §2
[33] = Cell cycle arrest in human WM266.4 cells assessed as accumulation at G2/M phase at 2 uM after 24 hrs by propidium iodide staining based FACS analysis (reference value: 14.39 %); assay type: functional; conditions: WM 266-4; procedure, shortened: as §2
[34] = Cell cycle arrest in human WM266.4 cells assessed as accumulation at G0/G1 phase at 4 uM after 24 hrs by propidium iodide staining based FACS analysis (reference value: 56.58 to 64.70%); assay type: functional; conditions: WM 266-4; procedure, shortened: as §2
[35] = Cell cycle arrest in human WM266.4 cells assessed as accumulation at S phase at 4 uM after 24 hrs by propidium iodide staining based FACS analysis (reference value: 29.03 to 29.51%); assay type: functional; conditions: WM 266-4; procedure, shortened: as §2
[36] = Cell cycle arrest in human WM266.4 cells assessed as accumulation at G2/M phase at 4 uM after 24 hrs by propidium iodide staining based FACS analysis (reference value: 5.79 to 14.39%); assay type: functional; conditions: WM 266-4; procedure, shortened: as §2
[37] = Cell cycle arrest in human WM266.4 cells assessed as accumulation at G0/G1 phase at 8 uM after 24 hrs by propidium iodide staining based FACS analysis (reference value: 56.58 %); assay type: functional; conditions: WM 266-4; procedure, shortened: as §2
[38] = Cell cycle arrest in human WM266.4 cells assessed as accumulation at S phase at 8 uM after 24 hrs by propidium iodide staining based FACS analysis (reference value: 29.03 %); assay type: functional; conditions: WM 266-4; procedure, shortened: as §2
[39] = Cell cycle arrest in human WM266.4 cells assessed as accumulation at G2/M phase at 8 uM after 24 hrs by propidium iodide staining based FACS analysis (reference value: 14.39 %); assay type: functional; conditions: WM 266-4; procedure, shortened: as §2
[40] = Cell cycle arrest in human WM266.4 cells assessed as accumulation at G2/M phase at 4 uM after 36 hrs by propidium iodide staining based FACS analysis (reference value: 5.79 %); assay type: functional; conditions: WM 266-4
WM 266-4 [41] = assay: Induction of apoptosis in human WM266.4 cells assessed as increase in apoptotic cells after 24 hrs by Annexin V-FITC/propidium iodide based flow cytometric analysis; assay type: functional, cell-based; procedure, shortened: as §1
[42] = Cell cycle arrest in human WM266.4 cells assessed as accumulation at S phase at 8 uM after 12 hrs by propidium iodide staining based FACS analysis (reference value: 29.51 %); conditions: WM 266-4
[43] = Cell cycle arrest in human WM266.4 cells assessed as accumulation at S phase at 8 uM after 36 hrs by propidium iodide staining based FACS analysis (reference value: 29.51 %); conditions: WM 266-4
[44] = Cell cycle arrest in human WM266.4 cells assessed as accumulation at G2/M phase at 8 uM after 12 hrs by propidium iodide staining based FACS analysis (reference value: 5.79 %); conditions: WM 266-4
[45] = Cell cycle arrest in human WM266.4 cells assessed as accumulation at G0/G1 phase at 8 uM after 12 hrs by propidium iodide staining based FACS analysis (reference value: 64.70 %); conditions: WM 266-4
[46] = Cell cycle arrest in human WM266.4 cells assessed as accumulation at G0/G1 phase at 8 uM after 36 hrs by propidium iodide staining based FACS analysis (reference value: 64.70 %); conditions: WM 266-4

Chain of Serine/threonine-protein kinase B-raf (P15056 2-766 V600E limits assumed): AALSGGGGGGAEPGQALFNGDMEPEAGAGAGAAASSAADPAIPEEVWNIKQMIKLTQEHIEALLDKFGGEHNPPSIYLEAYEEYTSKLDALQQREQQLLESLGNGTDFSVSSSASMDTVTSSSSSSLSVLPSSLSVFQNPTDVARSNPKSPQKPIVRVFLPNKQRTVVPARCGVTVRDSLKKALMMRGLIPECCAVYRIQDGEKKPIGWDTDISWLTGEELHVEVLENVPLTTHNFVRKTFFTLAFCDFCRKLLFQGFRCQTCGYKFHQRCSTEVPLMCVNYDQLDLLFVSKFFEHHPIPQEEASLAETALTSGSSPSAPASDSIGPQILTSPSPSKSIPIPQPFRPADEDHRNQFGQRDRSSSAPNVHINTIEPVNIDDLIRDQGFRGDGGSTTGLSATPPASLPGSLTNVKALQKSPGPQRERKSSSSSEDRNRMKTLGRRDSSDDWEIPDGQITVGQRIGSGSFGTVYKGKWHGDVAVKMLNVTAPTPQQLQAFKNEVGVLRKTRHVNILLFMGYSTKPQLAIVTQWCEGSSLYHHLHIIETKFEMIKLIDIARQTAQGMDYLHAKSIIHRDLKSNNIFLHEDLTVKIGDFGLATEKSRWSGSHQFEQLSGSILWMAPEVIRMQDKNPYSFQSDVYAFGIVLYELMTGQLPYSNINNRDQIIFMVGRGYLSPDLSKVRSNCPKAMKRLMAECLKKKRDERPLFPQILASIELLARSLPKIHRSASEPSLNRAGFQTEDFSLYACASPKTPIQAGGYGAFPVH

SMILES: O=c1oc2ccccc2c(N2CCN(C(c3ccccc3)c3ccccc3)CC2)c1CO
- pIC50 [1]: 6.43
- pIC50 [2]: 5.65
- pIC50 [3]: 5.87
- pIC50 [4]: 4.68
- CC50 at 24 h [5]: > 50 µM
- viability at 2 µM (WM 266-4 [6]): 67%
- Activity (WM 266-4 [7]): 13.4%
- Activity (WM 266-4 [8]): 14.5%
- Activity (WM 266-4 [9]): 5.06%
- viability at 4 µM (WM 266-4 [10]): 52.5%
- Activity (WM 266-4 [11]): 24.4%
- Activity (WM 266-4 [12]): 21.2%
- Activity (WM 266-4 [13]): 1.88%
- viability at 8 µM (WM 266-4 [14]): 37.1%
- Activity (WM 266-4 [15]): 27.1%
- Activity (WM 266-4 [16]): 32.7%
- Activity (WM 266-4 [17]): 3.07%
- viability at 20 µM [18]: 94.1%
- Activity [19]: 1.16%
- Activity [20]: 3.36%
- Activity [21]: 1.36%
- viability at 40 µM [22]: 92.9%
- Activity [23]: 0.856%
- Activity [24]: 5.11%
- Activity [25]: 1.15%
- viability at 60 µM [26]: 91.8%
- Activity [27]: 1.61%
- Activity [28]: 5.29%
- Activity [29]: 1.31%
- Activity (WM 266-4 [30]): Active
- Activity [31]: 65.8%
- Activity [32]: 21.6%
- Activity [33]: 12.6%
- Activity [34]: 76.4%
- Activity [35]: 5.88%
- Activity [36]: 7.56%
- Activity [37]: 82.4%
- Activity [38]: 6.48%
- Activity [39]: 11.1%
- Activity [40]: 2.41%
- Activity (WM 266-4 [41]): Dose-dependent effect
- Activity [42]: 21.6%
- Activity [43]: 8.26%
- Activity [44]: 12.2%
- Activity [45]: 66.2%
- Activity [46]: 89.3%

SMILES: O=c1oc2ccccc2c(N2CCN(c3ccccc3F)CC2)c1CO
- pIC50 [1]: 4.66
- pIC50 [2]: 4.49
- pIC50 [3]: 4.42
- pIC50 [4]: < 4.30
- CC50 at 24 h [5]: > 50 µM

SMILES: O=c1oc2ccccc2c(N2CCN(c3ccc(Cl)c(Cl)c3)CC2)c1CO
- pIC50 [1]: 5.59
- pIC50 [2]: 5.12
- pIC50 [3]: 5.22
- pIC50 [4]: 4.37
- CC50 at 24 h [5]: > 50 µM

SMILES: COc1ccc(N2CCN(c3c(CO)c(=O)oc4ccccc34)CC2)cc1
- pIC50 [1]: 5.74
- pIC50 [2]: 5.14
- pIC50 [3]: 5.25
- pIC50 [4]: 4.39
- CC50 at 24 h [5]: > 50 µM

— ChEMBL document CHEMBL3853342, “Design, synthesis and biological evaluation of novel benzo-α-pyrone containing piperazine derivatives as potential BRAFV600E inhibitors” (Bioorg Med Chem Lett, 2016)
